Measured values: ChEMBL document CHEMBL3112410, “Reaction intermediate analogues as bisubstrate inhibitors of pantothenate synthetase” (Bioorg Med Chem, 2014)
Activity calls are given as the source filed them. The rule behind the calls is not given here.

Assays:
[1] = test system: Mycobacterium tuberculosis; assay: Antimycobacterial activity against PanC deficient Mycobacterium tuberculosis H37RvMA assessed as growth inhibition up to 2 mM after 7 to 14 days; type: functional
How it was run: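 panC conditional knockdown (<5% wild-type PanC) grown to OD600 ~0.2 in 7H9 with Hyg 50 μg/mL, Km 25 μg/mL, Gm 5 μg/mL, diluted 500-fold. 2-fold serial dilutions from 4 mM starting concentration in 7H9 with half-strength antibiotics, with or without ATc (20 ng/mL) alone or ATc plus pantothenate (50 μg/mL). 37 °C, growth scored visually at 7, 10, 14 days.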

Pantothenate synthetase = target: T1, Pantothenate synthetase (Mycobacterium tuberculosis, UniProt P9WIL5); assay: Competitive inhibition of Mycobacterium tuberculosis recombinant PanC expressed in Escherichia coli BL21 (DE3) using pantoic acid and ATP as substrate by Michaelis-Menten equation analysis
T1 sequence (P9WIL5 whole entry): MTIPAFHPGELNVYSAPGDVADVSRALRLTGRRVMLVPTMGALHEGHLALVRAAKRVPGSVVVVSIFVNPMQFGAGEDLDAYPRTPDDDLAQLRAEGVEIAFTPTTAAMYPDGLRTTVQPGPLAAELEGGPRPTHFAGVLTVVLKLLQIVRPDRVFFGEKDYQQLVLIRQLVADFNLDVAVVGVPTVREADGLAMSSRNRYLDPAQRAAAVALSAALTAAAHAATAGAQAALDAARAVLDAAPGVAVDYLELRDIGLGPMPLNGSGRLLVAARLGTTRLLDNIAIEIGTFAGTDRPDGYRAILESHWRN
How it was run: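 N-terminal His6 PanC (pET28b, BL21(DE3), Ni-NTA purified), 400 nM. Continuous MesG pyrophosphate-coupled assay with pyrophosphatase and purine nucleoside phosphorylase, A360, 25 °C. Buffer 100 mM HEPES pH 8.0, 10 mM MgCl2, up to 5% DMSO. Pantoic acid varied 50–300 μM at 2.6 mM ATP, 2.4 mM β-alanine, several fixed inhibitor levels, PanC-initiated. Initial rates fit to the competitive equation for Ki.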

[2] = test system: Mycobacterium tuberculosis; assay: Antimycobacterial activity against wild type Mycobacterium tuberculosis H37RvMA assessed as growth inhibition up to 250 uM after 7 to 14 days; type: functional
How it was run: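 H37RvMA grown in 7H9 to OD600 ~0.2, diluted 500-fold into wells holding 2-fold serial compound dilutions (starting concentration 4 mM) in 7H9. Incubated at 37 °C. Growth was read by eye on days 7, 10 and 14.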

SMILES: CC(C)(C)[C@@H](O)C(=O)NS(=O)(=O)OC[C@H]1O[C@@H](n2cnc3c(N)ncnc32)[C@H](F)[C@@H]1O
- growth inhibition (GI) [1]: inactive
- Ki (Pantothenate synthetase): 990 nM
- growth inhibition (GI) [2]: inactive

SMILES: CC(C)(C)[C@@H](O)C(=O)NS(=O)(=O)OC[C@H]1O[C@@H](n2cnc3c(N)ncnc32)[C@H](O)[C@@H]1O
- growth inhibition (GI) [1]: inactive
- Ki (Pantothenate synthetase): 270 nM
- growth inhibition (GI) [2]: inactive

SMILES: CC(C)(C)[C@@H](O)C(=O)NS(=O)(=O)OC[C@H]1C[C@@H](n2cnc3c(N)ncnc32)[C@H](O)[C@@H]1O
- growth inhibition (GI) [1]: inactive
- Ki (Pantothenate synthetase): 870 nM
- growth inhibition (GI) [2]: inactive

SMILES: CC(C)(CO)[C@@H](O)CNS(=O)(=O)NC[C@H]1O[C@@H](n2cnc3c(N)ncnc32)[C@H](O)[C@@H]1O
- growth inhibition (GI) [1]: inactive
- Ki (Pantothenate synthetase): 3470 nM
- growth inhibition (GI) [2]: inactive

SMILES: CC(C)(C)[C@@H](O)C(=O)NS(=O)(=O)OC[C@H]1O[C@@H](n2cnc3c(N)ncnc32)[C@@H](O)[C@@H]1O
- growth inhibition (GI) [1]: inactive
- Ki (Pantothenate synthetase): 1730 nM
- growth inhibition (GI) [2]: inactive
